The target of test [1] is T1, YEATS domain-containing protein 2 (Homo sapiens, UniProt Q9ULM3).
T1 sequence (Q9ULM3 whole entry): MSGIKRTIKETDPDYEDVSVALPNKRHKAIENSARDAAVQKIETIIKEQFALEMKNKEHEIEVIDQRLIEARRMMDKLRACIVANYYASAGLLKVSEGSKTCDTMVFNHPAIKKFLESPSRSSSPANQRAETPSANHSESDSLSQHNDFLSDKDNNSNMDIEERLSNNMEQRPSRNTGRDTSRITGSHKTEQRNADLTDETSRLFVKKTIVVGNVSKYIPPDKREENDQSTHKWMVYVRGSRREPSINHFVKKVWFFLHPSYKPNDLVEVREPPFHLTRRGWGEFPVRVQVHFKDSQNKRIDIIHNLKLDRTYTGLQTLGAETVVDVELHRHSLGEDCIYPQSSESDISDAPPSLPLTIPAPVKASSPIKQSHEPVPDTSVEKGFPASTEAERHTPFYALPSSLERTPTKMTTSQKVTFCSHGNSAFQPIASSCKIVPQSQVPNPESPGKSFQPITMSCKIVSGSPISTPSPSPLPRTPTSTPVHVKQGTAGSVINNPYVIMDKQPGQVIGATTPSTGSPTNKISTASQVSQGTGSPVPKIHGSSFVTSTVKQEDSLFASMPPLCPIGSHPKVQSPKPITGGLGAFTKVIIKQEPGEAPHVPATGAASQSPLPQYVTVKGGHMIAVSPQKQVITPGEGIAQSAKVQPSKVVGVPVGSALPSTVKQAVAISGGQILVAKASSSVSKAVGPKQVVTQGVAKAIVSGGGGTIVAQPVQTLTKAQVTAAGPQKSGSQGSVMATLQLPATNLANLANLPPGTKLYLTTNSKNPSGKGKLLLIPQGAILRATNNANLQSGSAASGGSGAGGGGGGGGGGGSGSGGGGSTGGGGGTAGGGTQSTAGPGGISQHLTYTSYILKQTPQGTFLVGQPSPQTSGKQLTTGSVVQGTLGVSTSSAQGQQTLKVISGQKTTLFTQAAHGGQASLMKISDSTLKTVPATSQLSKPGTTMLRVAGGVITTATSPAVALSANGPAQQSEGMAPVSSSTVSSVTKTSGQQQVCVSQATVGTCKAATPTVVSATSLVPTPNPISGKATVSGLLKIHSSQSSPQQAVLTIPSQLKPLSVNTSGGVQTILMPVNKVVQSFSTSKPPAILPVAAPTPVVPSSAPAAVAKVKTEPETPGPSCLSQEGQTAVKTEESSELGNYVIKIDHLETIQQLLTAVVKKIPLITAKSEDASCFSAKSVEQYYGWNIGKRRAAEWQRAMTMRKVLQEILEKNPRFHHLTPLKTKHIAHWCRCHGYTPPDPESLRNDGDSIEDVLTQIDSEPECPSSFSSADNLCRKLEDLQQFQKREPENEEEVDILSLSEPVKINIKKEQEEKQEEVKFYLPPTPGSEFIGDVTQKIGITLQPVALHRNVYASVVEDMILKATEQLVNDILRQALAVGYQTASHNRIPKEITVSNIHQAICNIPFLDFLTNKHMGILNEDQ
The experiment in a line: Inhibition of human His-YEATS2 YEATS domain and biotinylated […] peptide interaction by AlphaScreen assay. Put shortly:
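His-tagged YEATS domains were expressed in E. coli Rosetta-2 (DE3) pLysS and purified on Ni-NTA. Partners were biotinylated peptide on streptavidin donor and Ni2+-chelate acceptor beads: AF9 30 nM with H3K9ac, GAS41 100 nM with H3K27ac, YEATS2 100 nM with H3K27cr. Peptides at 30 nM, buffer 50 mM HEPES pH 7.4, 100 mM NaCl, 0.1% BSA, 0.05% CHAPS. Thirteen-point 3-fold series from 54 μM to 0.1 nM, 4–6 replicates, signal normalised to no-compound control, four-parameter fit.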
(Alpha assays give light when donor and acceptor beads are brought close together.)

Test [2] concerns the target YEATS domain-containing protein 4 (Homo sapiens, UniProt O95619). The experiment in a line: Inhibition of human His-GAS41 YEATS domain and biotinylated H3K27ac peptide interaction at 20 uM by AlphaScreen assay.
For test [3], the target named is T2, YEATS domain-containing protein 2 (Homo sapiens) (UniProt Q9ULM3).
T2 sequence (whole entry): T1 sequence (Q9ULM3 whole entry)
The experiment in a line: Inhibition of human His-YEATS2 YEATS domain and biotinylated […] peptide interaction at 20 uM by AlphaScreen assay.

Test [4] concerns the target T3, Protein ENL (Homo sapiens) (UniProt Q03111).
T3 sequence (whole entry): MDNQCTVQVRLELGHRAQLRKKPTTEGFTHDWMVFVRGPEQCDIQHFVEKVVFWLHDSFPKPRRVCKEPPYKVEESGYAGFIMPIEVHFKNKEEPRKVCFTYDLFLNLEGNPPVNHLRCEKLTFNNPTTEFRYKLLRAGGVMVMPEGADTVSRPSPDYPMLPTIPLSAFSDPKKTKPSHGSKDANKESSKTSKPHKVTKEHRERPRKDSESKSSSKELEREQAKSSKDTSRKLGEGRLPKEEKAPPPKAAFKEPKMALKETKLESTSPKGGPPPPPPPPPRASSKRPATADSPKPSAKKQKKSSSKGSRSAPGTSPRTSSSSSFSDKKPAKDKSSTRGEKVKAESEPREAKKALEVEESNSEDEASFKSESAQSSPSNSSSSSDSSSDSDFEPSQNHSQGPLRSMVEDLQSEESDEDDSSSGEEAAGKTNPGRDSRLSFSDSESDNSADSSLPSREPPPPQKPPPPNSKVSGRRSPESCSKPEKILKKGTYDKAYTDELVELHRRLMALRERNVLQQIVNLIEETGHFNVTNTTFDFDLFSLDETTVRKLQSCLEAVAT
The experiment in a line: Stabilization of ENL in human HeLa cells assessed as inhibition of high temperature-induced ENL protein degradation at 20 uM incubated for 5 hrs by cellular thermal shift assay. The format is cell-based. A digest of the protocol: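 Cells (MOLM13, MV4;11 or HeLa) were treated with 20 μM compound or DMSO for 5 h, washed with PBS and resuspended in PBS with protease inhibitors, about 3 million cells per aliquot. Aliquots were heated 3 min at the indicated temperatures, then held 2 min at room temperature. Lysis was by NP40/glycerol/DTT buffer and three freeze-thaw cycles, followed by a 13,000 rpm spin at 4 °C. Soluble ENL, GAS41 or AF9 in supernatants was measured by western blot with β-actin loading control.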

The values below come from ChEMBL document CHEMBL4808215, “Discovery of Selective Small-Molecule Inhibitors for the ENL YEATS Domain” (J Med Chem, 2021).

SMILES strings stand for the structures. pIC50: −log10 of the molar value. The source made the active and inactive calls. The calls are words filed in the database; no cut-off is given here.

Broadly, the pIC50 is the negative decadic logarithm of the IC50, by convention in mol/L.

Chain of YEATS domain-containing protein 4 (O95619 whole entry, the tested form may be a part): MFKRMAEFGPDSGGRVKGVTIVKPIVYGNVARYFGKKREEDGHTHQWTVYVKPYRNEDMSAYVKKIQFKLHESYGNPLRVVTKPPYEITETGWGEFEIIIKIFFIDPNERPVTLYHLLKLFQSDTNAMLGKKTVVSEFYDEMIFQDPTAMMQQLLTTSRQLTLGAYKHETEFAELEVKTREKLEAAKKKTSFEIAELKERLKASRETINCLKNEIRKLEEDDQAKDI

Compound `CN(C)Cc1ccc(CNC(=O)c2ccc3nncn3c2)cc1` gave a pIC50 in test [1] of under 4.27. The inhibition entry in test [2] and in test [3] was “Active” in each case. Further, the result in test [4] was Active.
